{"source": "paper PMC5665024", "about": "(Chemical research in toxicology, 2017)", "key": {"UACC903 cells": {"system": "UACC903 cells", "assay": "MTS assay of cell proliferation, UACC903", "format": "cell-based, human", "details": "for IC50: Homo sapiens; for −log(IC50) (95% CI): tested compound alone", "in_short": "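Cells grown in DMEM with 10% FBS at 37 °C and 5% CO2. Plated at 5 × 10^3 per well, grown 24 h, then exposed 24 or 72 h to test compound alone or in pairs: 10 μM bleomycin-type or 250 μM alkylating agent added to the lignan, or 10 μM lignan added to either. DMSO 0.2% final; vehicle controls. MTS/PMS for 4 h; A492; cell-free background. Triplicate; IC50 fit, 95% CI.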"}, "rats": {"system": "rats", "details": "dose of 100 mg/kg; cited from earlier work"}, "GM12878 cells": {"system": "GM12878 cells", "assay": "MTS assay of cell proliferation, GM12878", "format": "cell-based, human", "details": "Homo sapiens, 24 h, GM12878, 24 h incubation", "in_short": "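Lymphoblasts grown in RPMI 1640 with 15% FBS at 37 °C and 5% CO2. Plated at 5 × 10^3 per well, grown 24 h, then exposed 24 or 72 h to test compound alone or with 10 μM lignan inhibitor added. DMSO 0.2% final; vehicle controls. MTS/PMS in PBS pH 7.2 for 4 h at 37 °C; A492; cell-free background. Triplicate; normalized absorbance fitted for IC50 with 95% CI.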"}}, "note": "Read-outs that look alike come from different tables or passages of the source.", "data": [{"compound": "C=CCc1ccc(O)c(-c2ccc(O)c(CC=C)c2)c1", "note": "[HNL, 2-(4-hydroxy-3-prop-2-enyl-phenyl)-4-prop-2-enyl-phenol]", "values": [{"measurement": "IC50", "setting": "UACC903 cells; UACC-903, 24 h, read-out: −log(IC50) (95% CI), UACC903, 24 h, tested compound alone (converted)", "value": 25.1, "unit": "µM"}, {"measurement": "IC50", "setting": "UACC903 cells; UACC-903, 72 h, read-out: −log(IC50) (95% CI), UACC903, 72 h, tested compound alone (converted)", "value": 15.8, "unit": "µM"}, {"measurement": "−log(IC50) (95% CI)", "setting": "UACC903 cells; UACC903, 24 h", "value": "4.6 (4.47, 4.8)"}, {"measurement": "−log(IC50) (95% CI)", "setting": "UACC903 cells; UACC903, 72 h", "value": "4.8 (4.65, 4.9)"}, {"measurement": "toxicity and side effects in rats", "setting": "rats", "value": "nontoxic with no side effects"}, {"measurement": "EC50", "setting": "GM12878 cells; another study", "value": "> 100", "unit": "µM"}, {"measurement": "EC50", "setting": "GM12878 cells; one study", "value": "> 1000", "unit": "µM"}]}]}
